Compound activity: PubChem, several laboratories
KCC2 mod = modulates chloride dependent transport by human KCC2 | 190,000 compounds, 2.2% hits | B-score of Tl+ flux slope (higher = more flux/activation; lower = inhibition) at 10 µM | KCC2 cells, thallium flux FluoZin-2 fluorescence;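 active = thallium flux slope and its plate-corrected score both differing from the plate sample mean at a set confidence after two filtering rounds, in either direction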;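 also: slope of fluorescence scaled to starting intensity during 10 to 20 s after thallium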
NPY-Y1 PAM-ag = human NPY-Y1 potentiation or agonism, primary screen; NPY-Y1 expressing cells, potentiator/agonist activation; AID 1304; P25929; 220,000 compounds, 0.37% hits; activation, % at 3.6 µM; in the data active = activation above about 33%, passing the limit was not always enough;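 also: cells stimulated with NPY at EC10 then isoproterenol at EC100; 0% = low agonist plus stimulus and 100% = saturating agonist plus stimulus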
NPY-Y1 antag = NPY-Y1 (human) receptor antagonism; P25929; HEK293-CNG Y1 cells, membrane potential fluorescence; NPY at EC95, then isoproterenol; inhibition, % at 3.6 µM; 200,000 compounds, 1% hits;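 active = inhibition above the campaign mean inhibition of all tested compounds plus 3 SD, cut at about 20% in these data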;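 also: 0% = DMSO wells given NPY plus isoproterenol and 100% = isoproterenol alone without NPY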
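Material: HEK293 cells with Y1 receptor plus CNG channel; times: compound incubation 1 h at room temperature, readout 45 min post-stimulation; signal: fluorescence, membrane potential probe; read-out basis: fluorescence ratio normalized to % inhibition between controls; benchmarks: full-block control isoproterenol-only wells, zero-block control NPY plus isoproterenol wells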
NPY Y2 blocker = blocks the human neuropeptide Y Y2 receptor; P49146; NPY-Y2 expressing cells, antagonist mode; inhibition, % at 2.7 µM; 140,000 compounds, 0.99% hits; AID 793; in the data active = inhibition above about 17%;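 also: 0% = vehicle with agonist challenge and 100% = reference antagonist with challenge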
Furin inhibitor = blocks human furin protease activity; P09958; inhibition, % at 20 µM or 30 µM; 220,000 compounds, 0.061% hits; AID 463115; purified furin, fluorogenic substrate cleavage; in the data active = inhibition above about 25%
NPY-Y2 PAM-ag = potentiates or activates human NPY-Y2 receptor; P49146; cells expressing NPY-Y2, potentiator/agonist read-out; activation, % at 3.6 µM; 220,000 compounds, 0.45% hits; AID 1359; in the data active = activation above about 27%;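 also: cells stimulated with NPY near EC25 plus isoproterenol at EC100; 0% = vehicle plus submaximal agonist and 100% = vehicle plus saturating agonist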
KCC2 sec1 = confirmation of human KCC2 transport modulators; shares compounds with KCC2 mod; HEK293-KCC2, thallium flux, FluoZin2 fluorescence; stronger effect = higher value; normalised thallium flux (F/F0 slope) at 10 µM; 3,700 compounds, 15% hits;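 active = thallium flux slope above the same plate's solvent-only control mean plus 3 SD; inconclusive = the two replicate wells disagree; inactive = no significant difference from solvent-only control wells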
KCC2 bumet counter = bumetanide-insensitive thallium flux in KCC2 cells with ouabain, counter-screen; 3,700 compounds, 49% hits; normalized thallium flux at 10 µM; shares compounds with KCC2 mod; HEK293-KCC2 + bumetanide/ouabain, thallium flux FluoZin2; stronger effect = higher value; AID 1714;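 active = thallium entry rate above the same plate's blocked-transporter control wells by more than 3 SD; inconclusive = the two repeat wells disagree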;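 also: raw slope of fluorescence over initial fluorescence between 10 and 20 s after thallium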
KCC2 sec2 = KCC2 (human) modulation, second secondary assay | shares compounds with KCC2 mod | HEK293-KCC2, thallium flux FluoZin2 fluorescence; actives lie on both sides; F/F0 rise rate, 10–20 s post-thallium | normalized thallium flux at 10 µM | 3,700 compounds, 23% hits | AID 1715;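 active = thallium flux slope more than 3 SD above or below the plate's solvent-only control mean, mostly below; inconclusive = the two repeat wells disagreed; inactive = no significant shift from solvent-only controls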;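 also: raw slope with 0.1% DMSO as baseline and bumetanide as block control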
HEK counter1 = parental HEK flux effect, counter-screen; shares compounds with KCC2 mod; HEK293 parental cells, thallium flux FluoZin2, ouabain; baseline-ratio fluorescence slope, 10–20 s after thallium; thallium flux rate (normalised fluorescence) at 10 µM; 3,700 compounds, 46% hits; AID 1716;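 active = thallium flux rate significantly above the same plate's solvent-only control wells, beyond their mean plus 3 SD; inconclusive = the two replicate wells gave conflicting results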
KCC2 retest ouab = KCC2 (human) modulation, ouabain retest | shares compounds with KCC2 mod | HEK293-KCC2, thallium flux FluoZin2 fluorescence; bidirectional: low = inhibitor, high = activator | raw Tl+ flux slope (below DMSO = inhibition, above = activation) at 10 µM | 3,700 compounds, 48% hits;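 active = thallium flux slope beyond 3 SD from same-plate DMSO control mean in most replicates, usually higher, sometimes lower; inconclusive = repeat tests gave conflicting results; inactive = no significant difference from controls in most replicates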;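 also: slope of initial-normalized fluorescence between seconds 10 and 20 after thallium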
HEK293 Tl flux2 = counter-screen for KCC2 modulators: effect in parental HEK293 cells; 3,700 compounds, 33% hits; thallium flux FluoZin-2 fluorescence slope; thallium flux slope at 10 µM; shares compounds with KCC2 mod;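 active = thallium flux slope above the same plate's solvent-control mean plus 3 SD in both duplicate wells; inconclusive = duplicate wells that disagreed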;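 also: run without ouabain in cells lacking the KCC2 cotransporter; slope of fluorescence scaled to its starting value between 10 and 20 s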
* hit, by the source's call; ? = inconclusive; / = no result given. This is a sample that favours compounds with a hit; in the whole collection about 3.7% have one here.

SMILES	KCC2 mod	NPY-Y1 PAM-ag	NPY-Y1 antag	NPY Y2 blocker	Furin inhibitor	NPY-Y2 PAM-ag	KCC2 sec1	KCC2 bumet counter	KCC2 sec2	HEK counter1	KCC2 retest ouab	HEK293 Tl flux2
OC(CSc1ccccc1Cl)CN1CCN(c2ccccc2F)CC1 (stereo unspecified)	/	-29	8	7	-12	-17	/	/	/	/	/	/
N#Cc1nc(-c2ccc(F)cc2)oc1N1CCCC1	-5.7*	12	3	4	-36	-3	0.0055	0.004	0.027	0.0073	0.017	0.0093
CC(=O)N(c1nc(CCl)cs1)c1c(C)cc(C)cc1C	0.014	-11	5	2	3	1	/	/	/	/	/	/
CC1=CN2C(=N)/C(=C/c3ccc(Sc4ccc(Cl)cc4)o3)C(=O)N=C2S1	9.2*	-13	-1	0	-15	-1	0.0099	0.014*	0.033	0.013*	0.024	0.011
C=CCc1cc(OC)ccc1OCC(O)CN1CCN(c2ccc(OC)cc2)CC1 (stereo unspecified)	1.4	20	5	4	-18	4	/	/	/	/	/	/
O=C(/C=C/c1c[nH]c2ccccc12)c1cccc2ccccc12	-0.72	-14	-4	0	-25	4	/	/	/	/	/	/
COC(=O)C1=CN(Cc2ccc(OC)cc2)C=C(C(=O)OC)C1c1ccsc1	-1.7	7	9	/	-11	-9	/	/	/	/	/	/
O=C(NC(=S)NCC1CCCO1)c1ccc(Cl)cc1Cl (stereo unspecified)	9*	-8	0	2	-28	-8	0.0097	0.029*	0.029	0.011*	?	0.0094
O=C(O)C1CCN(S(=O)(=O)/C=C/c2ccccc2)CC1	/	-11	0	3	-12	-19	/	/	/	/	/	/
CCOC(=O)N(C)S(=O)(=O)c1ccccc1[N+](=O)[O-]	0.43	-5	-1	/	-22	-7	/	/	/	/	/	/
COc1ccccc1C(=O)NNC(=O)c1sccc1-n1cccc1	/	-5	-1	/	-24	2	?	0.046*	0.048*	0.04*	0.05*	0.04*
Cc1ccc(C(C#N)c2ccc3c(C(F)(F)F)cc(C(F)(F)F)nc3n2)cc1 (stereo unspecified)	13*	17	-3	-2	-13	-1	0.022*	0.065*	?	0.017*	0.033*	0.016*
COc1ccc(C(=O)NC(=S)NNC(=O)COc2ccccc2)cc1	35*	17	2	/	-18	7	0.023*	0.072*	?	0.036*	0.051*	0.021*
Cc1cc(OC(C)C(=O)N/N=C/CC(C)c2ccccc2)ccc1Cl (stereo unspecified)	-0.61	-35	7	3	-15	-13	/	/	/	/	/	/
CC(C)C(C(=O)OCC(=O)c1ccccc1)N1C(=O)C2C3C=CC(C3)C2C1=O (stereo unspecified)	0.6	9	-1	/	-14	-1	/	/	/	/	/	/
Cc1ccc(CN(Cc2ccccc2)C(=S)NCC(=O)NCc2cccnc2)o1	0.13	17	-5	/	-26	3	/	/	/	/	/	/
CCOC(=O)c1ccc(CNC(=O)CCC(=O)O)cc1	/	-26	1	1	-8	-7	0.01	0.0051	0.034	0.007	0.022	0.01
COc1ccc(Nc2nc(N3CCCC3)nc(N3CCCC3)n2)c(OC)c1	-2.4*	8	-8	-4	-18	1	?	0.0066	0.034	0.0082	0.023	0.011
Cn1cc(S(=O)(=O)N2CCc3ccccc3C2)c(=O)n(C)c1=O	-3.4*	-13	11	4	-12	-11	0.01	?	0.033	0.0078	0.022	0.01
C=CCNC(=O)C(=O)N/N=C/c1ccco1	1.2	1	-3	2	-4	3	/	/	/	/	/	/
CC(OC(=O)CCc1c[nH]c2ccccc12)C(=O)c1ccccc1 (stereo unspecified)	-1.5	17	8	/	-20	1	/	/	/	/	/	/
O=C(NNc1nc(-c2ccccc2)cs1)c1ccco1	-6.2*	-9	0	1	-1	7	?	?	0.019*	?	0.012*	0.01
Cc1ccc(C)c(/C=N/n2cc(-c3ccccc3)[nH]c2=S)c1	21*	14	-1	/	-21	16	0.013*	0.047*	0.035	0.055*	0.041*	0.014*
O=C(/C=C/c1cn(CC(O)CN2CCCCC2)c2ccccc12)c1cccs1 (stereo unspecified)	4.6*	-8	4	3	-1	-11	0.0083	0.0059	0.024*	0.0068	0.016*	0.0084
COc1ccc(C(=O)C2CCCN(Cc3cnc(N4CCOCC4)s3)C2)c(OC)c1 (stereo unspecified)	/	-10	-2	/	-2	11	/	/	/	/	/	/
SMILES	KCC2 mod	NPY-Y1 PAM-ag	NPY-Y1 antag	NPY Y2 blocker	Furin inhibitor	NPY-Y2 PAM-ag	KCC2 sec1	KCC2 bumet counter	KCC2 sec2	HEK counter1	KCC2 retest ouab	HEK293 Tl flux2
CNC(=O)CNC(=O)Nc1ccc(Cl)c(Cl)c1	0.7	14	0	/	-19	5	/	/	/	/	/	/
O=C(Cn1cnc2c(nnn2Cc2ccc(F)cc2)c1=O)NCc1ccco1	-4.5*	3	-5	0	-12	16	0.0069	0.0048	0.024*	0.0075	0.017*	0.01
C=CCn1c(=S)[nH]c2ccccc2c1=O	/	1	1	-2	-27	18	/	/	/	/	/	/
O=C(O)c1cc2c([nH]c1=O)CCCC2	0.1	21	-5	1	-7	-12	/	/	/	/	/	/
COc1ccc(CCNC(=O)CC2SC(N)=NC2=O)cc1OC (stereo unspecified)	1.1	2	1	/	-35	-14	/	/	/	/	/	/
Cc1oc(-c2ccccc2Cl)nc1CN1CCCN(C(=O)c2ccco2)CC1	/	-19	2	/	-21	3	/	/	/	/	/	/
CC1CN(S(=O)(=O)c2ccc(C(=O)Nc3nnc(-c4ccccn4)o3)cc2)CC(C)O1 (stereo unspecified)	1.3	1	-2	/	-9	7	/	/	/	/	/	/
Cc1cccnc1CN1CCN(C(=O)c2cc(COc3ccc4ncccc4c3)on2)CC1	/	2	5	/	-30	24	0.0085	0.0066	?	0.0075	0.017*	0.01
Cc1ccc(C(=O)Nc2nnc(-c3ccco3)o2)cc1C	8*	8	7	2	-19	5	0.013*	0.039*	0.029	0.019*	0.038*	0.011*
